Drawing on ChEMBL document CHEMBL1121880, “Synthesis and antiviral activity of 5-[(cyanomethylene)oxy]-2'-deoxyuridine” (J Med Chem, 1981), this text covers IC50 for six molecules.

Converted amounts (≈) assume the structure as drawn.

Assay type in all cases: functional, cell-based
Holding throughout (details): Oryctolagus cuniculus

For assay [1], the system named is PRK. The assay is described as follows: Concentration required to reduce HSV-2 induced cytopathogenicity by 50% in primary rabbit kidney (PRK) cells; 0.2-0.4.
Assay [2] deals with PRK. Put plainly: Concentration required to reduce TK-HSV-1 (B2006) induced cytopathogenicity by 50% in primary rabbit kidney (PRK) cells.
The subject of assay [3] is PRK. The assay is described as follows: Concentration required to inhibit incorporation of [1,'2'-3H]dUrd into DNA of primary rabbit kidney (PRK) cells by 50%. In short, it runs like this:
(§1)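 Uninfected primary rabbit kidney cells; IC50 = concentration reducing incorporation of [Me-3H]dThd or [1',2'-3H]dUrd into host cell DNA by 50%.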

Assay [4] relates to PRK. Put plainly: Concentration required to reduce HSV-1 induced cytopathogenicity by 50% in primary rabbit kidney (PRK) cells.
In assay [5] the test system is PRK. Put plainly: Compound was evaluated for antiviral activity in rabbit kidney cells infected with vaccinia virus.
For assay [6], the system named is PRK. The assay is described as follows: Concentration required to inhibit incorporation of [Me-3H]-dThd into DNA of primary rabbit kidney (PRK) cells by 50%. In short, it runs like this: as §1
Assay [7] concerns PRK. The assay is described as follows: Concentration required to reduce HSV-2 induced cytopathogenicity by 50% in primary rabbit kidney (PRK) cells; 7-40.
The subject of assay [8] is PRK. The assay is described as follows: Concentration required to reduce HSV-1(KOS) induced cytopathogenicity by 50% was measured by the addition of [Me-3H]-dThd.
The test system of assay [9] is PRK. Put plainly: Concentration required to reduce HSV-1(KOS) induced cytopathogenicity by 50% was measured. In short, it runs like this:
(§2)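 PRK cell cultures infected with 100 CCID50 HSV-1 (KOS), then given varying compound concentrations right after virus adsorption, without added nucleoside.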

In assay [10] the test system is PRK. The assay is described as follows: Concentration required to reduce HSV-1 induced cytopathogenicity by 50% in primary rabbit kidney (PRK) cells; 1-1.5.
The subject of assay [11] is PRK. Put plainly: Concentration required to reduce HSV-1(KOS) induced cytopathogenicity by 50% was measured by the addition of [1,'2'-3H]dUrd. In short, it runs like this: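 HSV-1 (KOS) cytopathogenicity in PRK cells (100 CCID50 inoculum) with dThd or dUrd, unlabelled, added together with test compound at 100 μg/mL final, the highest level not itself inhibiting virus replication. CPE scored at 100% destruction in untreated infected controls; IC50 = concentration halving cytopathogenicity.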

Assay [12] concerns PRK. The assay is described as follows: Concentration required to reduce HSV-1(KOS) induced cytopathogenicity in primary Rabbit by 50%. In short, it runs like this:
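Confluent primary rabbit kidney cell cultures inoculated with 100 CCID50 HSV-1 (KOS); varying compound concentrations added immediately after virus adsorption. Cytopathogenicity scored once virus-infected untreated controls reached 100% cell destruction; IC50 = concentration reducing cytopathogenicity by 50%.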

In assay [13] the test system is PRK. Put plainly: Concentration required to reduce HSV-1(KOS) induced cytopathogenicity primary rabbit kidney by 50% was measured by the addition of [1,'2'-3H]dUrd.
In assay [14] the test system is PRK. Put plainly: Concentration required to reduce HSV-1(KOS) induced cytopathogenicity primary rabbit kidney by 50% was measured by the addition of [Me-3H]-dThd.
Assay [15] concerns PRK. The assay is described as follows: Concentration required to reduce HSV-1 induced cytopathogenicity by 50% in primary rabbit kidney (PRK) cells; 4-10.
For assay [16], the system named is PRK. The assay is described as follows: Concentration required to reduce HSV-2 induced cytopathogenicity by 50% in primary rabbit kidney (PRK) cells; 2-4.
The test system of assay [17] is PRK. The assay is described as follows: Concentration required to reduce HSV-1(KOS) induced cytopathogenicity by 50%. In short, it runs like this:
as §2

The subject of assay [18] is PRK. The assay is described as follows: Concentration required to reduce HSV-2 induced cytopathogenicity by 50% in primary rabbit kidney (PRK) cells; 10-150.
Assay [19] concerns PRK. The assay is described as follows: Concentration required to reduce HSV-1 induced cytopathogenicity by 50% in primary rabbit kidney (PRK) cells; 2-4.

For the molecule `O=c1[nH]c(=O)n([C@H]2C[C@H](O)[C@@H](CO)O2)cc1I` [IDOXURIDINE], the IC50 in the assay on PRK [1] was determined as 0.2 µg/mL (≈ 0.565 µM); in the assay on PRK [2], 200 µg/mL (≈ 565 µM); in the assay on PRK [3], 0.3 µg/mL (≈ 0.847 µM); in the assay with PRK [4], 0.1 µg/mL (≈ 0.282 µM); in the assay on PRK [5] it was 0.4 µg/mL (≈ 1.13 µM); in the assay on PRK [6], 1 µg/mL (≈ 2.82 µM).
`C#CCOc1cn([C@H]2C[C@H](O)[C@@H](CO)O2)c(=O)[nH]c1=O`: the IC50 with PRK [2] is greater than 200 µg/mL; with PRK [7] it was 19 µg/mL (≈ 67.3 µM); in the assay with PRK [8], 400 µg/mL (≈ 1420 µM); in the assay with PRK [3], 100 µg/mL (≈ 354 µM); with PRK [9], 0.7 µg/mL (≈ 2.48 µM); with PRK [10], 1 µg/mL (≈ 3.54 µM). The IC50 stood at 20 µg/mL (≈ 70.9 µM) with PRK [5], 200 µg/mL (≈ 709 µM) with PRK [6] and 40 µg/mL (≈ 142 µM) with PRK [11].
With `O=c1[nH]c(=O)n([C@H]2C[C@H](O)[C@@H](CO)O2)cc1F` [FLOXURIDINE], the IC50 was 1 µg/mL (≈ 4.06 µM) with PRK [12], 10 µg/mL (≈ 40.6 µM) in the assay on PRK [13] and greater than 400 µg/mL in the assay on PRK [14].
As for `Nc1ncnc2c1ncn2[C@@H]1O[C@H](CO)[C@@H](O)[C@@H]1O` [VIDARABINE], the IC50 with PRK [2] was 10 µg/mL (≈ 37.4 µM); in the assay on PRK [15] it was 7 µg/mL (≈ 26.2 µM); in the assay on PRK [8], 1 µg/mL (≈ 3.74 µM); in the assay on PRK [3], 10 µg/mL (≈ 37.4 µM); with PRK [9], 4 µg/mL (≈ 15 µM); in the assay on PRK [16], 3 µg/mL (≈ 11.2 µM). Also, the results for the IC50 in the assay on PRK [5], in the assay with PRK [6] and in the assay with PRK [11] were 0.4 µg/mL (≈ 1.5 µM), 20 µg/mL (≈ 74.8 µM) and 1 µg/mL (≈ 3.74 µM), respectively.
As for `N#Cc1cn([C@H]2C[C@H](O)[C@@H](CO)O2)c(=O)[nH]c1=O`, the IC50 is 8 µg/mL (≈ 31.6 µM) with PRK [3] and greater than 400 µg/mL in the assay on PRK [6].
On to `N#CCOc1cn([C@H]2C[C@H](O)[C@@H](CO)O2)c(=O)[nH]c1=O`, for which the concentration for half-maximal inhibition (IC50) is 1.5 µg/mL (≈ 5.3 µM) with PRK [17]; greater than 400 µg/mL in the assay with PRK [2]; greater than 400 µg/mL in the assay on PRK [8]; 10 µg/mL (≈ 35.3 µM) in the assay on PRK [18]; greater than 400 µg/mL in the assay on PRK [3]; 2 µg/mL (≈ 7.06 µM) with PRK [19]. For the same molecule, the IC50 in the assay on PRK [5] was 150 µg/mL (≈ 530 µM); with PRK [6], 400 µg/mL (≈ 1410 µM); in the assay on PRK [11], greater than 400 µg/mL.
